Kir21 block – Kir2.1 (mouse) channel inhibition. P35561. HEK293-Kir2.1, FluxOR thallium flux fluorescence; active compounds read low. B-score at 10 µM. hit rate 0.85% among 310,000;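 active means fluorescence ratio B-score at or below minus 3 SD of library scores, with starting-brightness B-score within 2 SD, cut at about -4.2 in these data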;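 further: channel flux triggered by added potassium and thallium sulfate stimulus; B-score of peak minus minimum fluorescence over baseline after thallium stimulus; more negative B-score means stronger Kir2.1 block with less thallium influx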
hERG rescue – compounds protecting human hERG from proarrhythmic drug block; Q12809; AID 1511; CHO-hERG, FluxOR thallium flux, dofetilide IC70 present; activation (rescue from dofetilide block), less the hit threshold, % at 10 µM; hit rate 0.51% among 310,000;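 active means activation above the mean of controls blocked by dofetilide plus 5 SD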;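 further: thallium influx through hERG after potassium depolarization seen as dye fluorescence rise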
KCNQ1 inh – inhibitors of human KCNQ1 potassium channel | P51787 | CHO-K1 KCNQ1, FluxOR thallium flux fluorescence; active compounds read high | B-score at 10 µM | hit rate 1.3% among 310,000 | AID 2642;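 active means compounds whose thallium flux B-score, printed positive for inhibition, exceeds three library SD while starting fluorescence stays within three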;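 further: channel opened by potassium depolarization with thallium stimulus after 20 min compound exposure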
KCNQ1 pot – human KCNQ1 channel potentiation or activation; P51787; CHO-K1 KCNQ1, thallium flux FluxOR fluorescence; active compounds read high; B-score at 10 µM; hit rate 0.35% among 310,000; AID 2648;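 active means fluorescence ratio B-score, a plate-corrected score, at least three library SD, with initial intensity B-score within 5 SD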
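Assay system: CHO-K1 cells stably expressing KCNQ1; Medium: assay buffer with matched DMSO; Also added: K+/Tl+ depolarizing stimulus; Dosing: single dose; Timing: dye 90 min, compound 20 min, room temperature; Measured by: kinetic FluxOR thallium fluorescence, 10-s 1-Hz baseline, 110-s post-stimulus read; Read-out: peak-minus-minimum fluorescence over initial fluorescence, negative-control normalized, B-scored.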
KCNK3 inh – human KCNK3 channel inhibition, primary screen | O14649 | CHO-KCNK3 thallium flux, FluxOR fluorescence; active compounds read low | B-score at 10 µM | hit rate 0.84% among 340,000 | AID 602410;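 active means B-score under library mean minus 4 SD, starting fluorescence ratio at most library mean plus 5 SD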;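 further: more negative B-score means stronger inhibition of thallium flux through KCNK3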
Target sequence (O14649 whole entry, looked up): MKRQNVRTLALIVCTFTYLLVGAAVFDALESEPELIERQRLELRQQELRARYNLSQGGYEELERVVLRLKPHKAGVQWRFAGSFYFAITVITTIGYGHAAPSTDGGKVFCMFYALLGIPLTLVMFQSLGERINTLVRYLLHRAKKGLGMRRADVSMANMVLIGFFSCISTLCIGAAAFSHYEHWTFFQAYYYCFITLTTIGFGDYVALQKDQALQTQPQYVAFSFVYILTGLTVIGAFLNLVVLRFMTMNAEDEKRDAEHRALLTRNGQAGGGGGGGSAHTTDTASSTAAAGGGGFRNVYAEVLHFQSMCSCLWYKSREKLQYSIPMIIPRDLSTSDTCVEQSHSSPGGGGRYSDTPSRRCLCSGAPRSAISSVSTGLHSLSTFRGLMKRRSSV
KCNK9 block – blocks the human KCNK9 two-pore domain potassium channel. hit rate 1.2% among 310,000. B-score at 10 µM. Q9NPC2. HEK293 KCNK9, FluxOR thallium flux fluorescence; active compounds read low. AID 488922;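 active means ratio B-score over 3 SD below the library mean, with starting fluorescence within 5 SD of its mean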;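 further: negative B-score means less thallium flux so channel inhibition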
Target sequence (Q9NPC2 whole entry, looked up, the tested form may be a part): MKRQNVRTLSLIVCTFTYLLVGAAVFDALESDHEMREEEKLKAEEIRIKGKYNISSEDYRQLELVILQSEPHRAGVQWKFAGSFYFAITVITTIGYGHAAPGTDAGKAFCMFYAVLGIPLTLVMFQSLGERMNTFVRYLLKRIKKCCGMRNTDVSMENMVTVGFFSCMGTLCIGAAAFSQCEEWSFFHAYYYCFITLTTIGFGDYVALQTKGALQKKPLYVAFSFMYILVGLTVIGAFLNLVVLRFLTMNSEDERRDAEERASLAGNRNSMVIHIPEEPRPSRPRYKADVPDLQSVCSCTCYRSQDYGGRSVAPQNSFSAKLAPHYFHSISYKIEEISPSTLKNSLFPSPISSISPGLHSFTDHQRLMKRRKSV
KCNK9 inh conf – confirmation of human KCNK9 potassium channel inhibitors. shares compounds with KCNK9 block. HEK293 KCNK9 cells, FluxOR thallium flux fluorescence. inhibition, % at 10 µM. hit rate 43% among 4,900. AID 492992;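 active means thallium signal inhibited by more than 5 SD of the compound-free buffer control wells, on both duplicate plates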;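 further: 0% = assay buffer control wells without compound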
Kir21 sel – tests whether KCNK9 modulators also affect mouse Kir2.1; hit rate 4% among 4,900; AID 492993; shares compounds with KCNK9 block; inhibition, % at 10 µM; Kir2.1 cells, FluxOR thallium flux fluorescence;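 active means thallium signal drop more than 5 SD beyond the mean of the no-compound control wells, seen in both duplicate plates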;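 further: signal is fluorescence rise after thallium addition divided by baseline fluorescence; plate controls were assay buffer only for no effect and full block by chlorpromazine control for full effect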
KCNK9 uninduced – non-induced cell nonspecific activity of KCNK9 modulators | shares compounds with KCNK9 block | non-induced KCNK9-HEK293, FluxOR thallium flux | inhibition, % at 10 µM | hit rate 40% among 4,900 | AID 492997;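 active means thallium signal drop beyond 5 SD of the untreated control mean, on both duplicate plates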;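 further: plate controls were buffer only IC0 wells for no effect and SID17386958 at its maximal inhibitory level for full effect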
KCNK3 inh conf – human KCNK3 channel inhibition, confirmation assay; ratio percent of control, % at 10 µM; AID 651638; CHO-KCNK3 thallium flux, FluxOR fluorescence; 0% buffer, 100% carvedilol maximal block; hit rate 99% among 2,400; shares compounds with KCNK3 inh;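 active means ratio percent of control, averaged over triplicates, above buffer control mean plus 5 SD, cut at about 64% in these data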;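 further: ratio is the fluorescence rise from min to max over baseline after thallium stimulus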
KCNK3 uninduced – counter-screen for KCNK3 inhibitors: effect in non-induced cells. non-induced KCNK3 parental cells, FluxOR thallium flux; active compounds read low. thallium flux ratio (lower = more inhibition) at 10 µM. hit rate 40% among 2,400. shares compounds with KCNK3 inh;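 active means thallium flux ratio, averaged over three wells, more than 5 SD below the buffer control mean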;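 further: host cells are CHO cells without KCNK3 induction; ratio is peak minus trough fluorescence over baseline then normalized to buffer controls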
Starred values were filed as active, the others as inactive; i = inactive; nt = not tested or not shown. The list is not random: actives were taken first. Their share in the collection is about 3.7%.

SMILES	Kir21 block	hERG rescue	KCNQ1 inh	KCNQ1 pot	KCNK3 inh	KCNK9 block	KCNK9 inh conf	Kir21 sel	KCNK9 uninduced	KCNK3 inh conf	KCNK3 uninduced
Cc1nn(S(=O)(=O)c2ccccc2)c(C)c1Sc1ccc([N+](=O)[O-])cc1	0.23	-11.4	i	i	i	i	nt	nt	nt	nt	nt
CN(CC(=O)Nc1ccccc1Br)C(=O)C1CCN(C(=O)c2ccc(Cl)cc2)CC1	-0.12	-4.0	i	i	i	i	nt	nt	nt	nt	nt
CC(C)N(Cc1nc(-c2ccc(Cl)cc2)no1)C(=O)CCC1CCCC1	-0.02	-20.0	i	i	-10.9*	-13.9*	65.5%*	i	42.0%*	117.7*	i
N#CC1=C(N)n2c(s/c(=C\c3cccs3)c2=O)=C(C#N)C1c1cccs1 (stereo not drawn)	1.21	-8.7	i	i	-9.44*	-11.1*	26.5%*	i	39.0%*	96.0*	0.154*
Cc1ccc(NC(=O)c2sc3ccccc3c2Cl)nc1	0.05	-6.4	i	i	i	-15.1*	55.5%*	i	30.0%*	87.3*	i
COc1ccc(-c2nc(-c3ccc(O)cc3O)cs2)cc1OC	-1.24	-30.9	i	i	-11.5*	-13.2*	49.5%*	i	i	123.7*	i
CSCc1cc(N(C)C)nc(SCc2ccc(Cl)c(Cl)c2)n1	-0.42	-0.3	i	i	i	-10.3*	72.0%*	i	57.5%*	104.3*	0.155*
Cc1cc(C)c2cc(CN(CC3CCCO3)C(=S)NCc3ccco3)c(=O)[nH]c2c1 (stereo not drawn)	1.18	-11.1	i	i	-9.78*	-9.46*	29.0%*	i	33.0%*	112.7*	i
COc1ccc(/C=N/NC(=O)c2cccc(NC(=O)c3ccccc3Cl)c2)c(OC)c1	-1	-7.7	i	i	-10*	-12.1*	49.0%*	i	i	106.3*	i
Cc1ccn2c(NC(C)(C)C)c(-c3cccs3)nc2c1	-1.86	-10.2	i	i	i	i	nt	nt	nt	nt	nt
CCOc1ccccc1CNC(=O)C1CCN(c2nnc(C)c3c(C)n(-c4ccc(C)cc4)nc23)CC1	-0.54	-10.9	i	i	i	i	nt	nt	nt	nt	nt
CCOC(=O)C1CCN(c2c([N+](=O)[O-])c(C(Cl)Cl)nn2-c2ccccc2)CC1	-0.53	-9.8	i	i	i	i	i	i	i	nt	nt
CN(CCOc1ccc(Cl)cc1)Cc1cccc(S(=O)(=O)N(C)C)c1	-1.04	-8.2	i	i	-9.17*	-9.72*	45.0%*	i	51.5%*	103.0*	i
COc1ccccc1OCCCOc1ccc(C)cc1Br	0.03	-4.7	i	i	i	i	nt	nt	nt	nt	nt
CCN(Cc1ccccc1)C(c1cccc(C#N)c1)c1nnnn1C(C)(C)C (stereo not drawn)	-0.09	-1.5	i	i	-9.25*	-14.1*	64.5%*	i	43.0%*	101.7*	i
COCC(C)n1c(SCc2ccc(C(=O)OC)cc2)nc2ccccc2c1=O (stereo not drawn)	0.57	-8.6	i	i	-11.6*	-15.7*	61.5%*	i	38.5%*	125.0*	0.142*
COc1ccccc1OCCNC(=O)c1ccc(C)c(S(=O)(=O)N2CCOCC2)c1	1.42	-11.2	i	i	i	i	nt	nt	nt	nt	nt
Clc1ccc(-c2nc3cnccn3c2Nc2ccc3c(c2)OCO3)cc1	2.35	-15.3	i	i	-9.74*	-11.6*	60.0%*	i	24.5%*	105.0*	i
O=C(Cn1c(NCCCO)nc2ccccc21)c1ccc(Cl)cc1Cl	0.88	-3.7	i	i	i	i	nt	nt	nt	nt	nt
O=C(NC1CC1)C1=C[C@@H](c2coc3ccccc3c2=O)C[C@@H](OCCCCO)O1	1.1	-7.0	i	i	i	i	nt	nt	nt	nt	nt
O=[N+]([O-])c1ccc(OCCCCN2CCc3ccccc3C2)cc1	-0.9	-11.9	i	i	i	i	nt	nt	nt	nt	nt
CC1CCCCC12NC(=O)N(CC(=O)OCc1cccc(F)c1)C2=O (stereo not drawn)	nt	nt	nt	nt	i	nt	nt	nt	nt	nt	nt
O=C(Oc1ccc2ccccc2c1Br)N1CCCCCC1	-1.53	-13.2	i	i	i	-12.2*	68.0%*	i	36.0%*	108.3*	i
CN(c1ccccc1)S(=O)(=O)c1cccc(NC(=O)CN2CCCc3ccccc32)c1	-0.61	-7.8	i	i	-9.78*	-11.1*	49.5%*	i	24.0%*	113.0*	i
O=C(Nc1ccc(Br)cc1)/C(=C/c1cccc([N+](=O)[O-])c1)NC(=O)C1CCCCC1	-0.34	-2.3	i	i	-9.44*	-9.65*	50.0%*	i	34.5%*	107.3*	0.148*
SMILES	Kir21 block	hERG rescue	KCNQ1 inh	KCNQ1 pot	KCNK3 inh	KCNK9 block	KCNK9 inh conf	Kir21 sel	KCNK9 uninduced	KCNK3 inh conf	KCNK3 uninduced
Cc1ccc(CSCC(=O)N/N=C/c2cccc(OC3CSC3)c2)cc1	-0.62	-9.3	i	i	i	i	i	i	i	nt	nt
CN(C)c1ccc(/C=N/n2c(C3CCCCC3)n[nH]c2=S)cc1	-0.37	-4.8	i	i	i	i	nt	nt	nt	nt	nt
O=C(NC1CCCCC1)c1cc2ccccc2cc1O	0.14	-13.2	i	i	-9.36*	-11.5*	25.5%*	i	i	106.7*	i
O=C(NC(=S)N1CCN(C/C=C/c2ccccc2)CC1)c1cccnc1	-0.38	-9.8	i	i	i	i	nt	nt	nt	nt	nt
CN(C)CC/C=C1\c2ccccc2COc2ccccc21	-0.01	-6.7	i	i	i	i	nt	nt	nt	nt	nt
CCOC(=O)/C(C(=O)Nc1ccccc1Cl)=C1/NC(C)(C)Cc2ccccc21	-0.03	-7.3	i	i	-9.11*	-10*	37.5%*	i	40.0%*	116.0*	i
Cc1noc(C)c1COc1ccccc1C(=O)NCCc1ccc(Cl)cc1	-5.02	-15.2	i	i	-9.35*	-20.4*	63.0%*	i	35.0%*	81.3*	i

Bioassay records (PubChem BioAssay)
